Results as given in ChEMBL document CHEMBL2040790 (Bioorg Med Chem Lett, 2012).
Active and inactive are the calls of the source. The calls are words filed in the database; no cut-off is given here.

Key:
Vaccinia virus [1] = assay: Antiviral activity against Vaccinia virus; type: functional, organism-based; settings: Orthopoxvirus vaccinia
La Crosse virus [2] = assay: Antiviral activity against La Crosse virus infected in african green monkey Vero cells assessed as inhibition of virus-induced cytopathic effect by fluorometric analysis; type: functional, organism-based
[3] = Solubility of the compound in simulated gastric fluid; type: physicochemical; settings: simulated gi fluid; BLD = below limit of detection
Vaccinia virus [4] = assay: Antiviral activity against Vaccinia virus at 25 uM during single experiment set up; type: functional, organism-based; settings: Orthopoxvirus vaccinia
La Crosse virus [5] = assay: Antiviral activity against La Crosse virus infected in african green monkey Vero cells assessed as inhibition of virus-induced cytopathic effect at 25 uM during single experiment set up by fluorometric analysis; type: functional, organism-based
Vero = assay: Cytotoxicity against african green monkey Vero cells; type: cell-based; settings: chlorocebus sabaeus
La Crosse virus [6] = assay: Antiviral activity against La Crosse virus infected in african green monkey Vero cells assessed as inhibition of virus-induced cytopathic effect at 5 uM after 4 days by spectrophotometric analysis; type: functional, organism-based
Method in brief: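 Primary screen run at one fixed concentration of 5 μM. Compounds active at that level were then carried into dose-response testing (0.009–25 μM) against RVFV and LACV.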

Rift Valley fever virus = assay: Antiviral activity against Rift Valley fever virus at 5 uM; type: functional, organism-based
Method in brief: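 Single-concentration primary screen at 5 μM. Molecules active there and bearing viable scaffolds were then taken into concentration-response testing over 0.009–25 μM.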

Vaccinia virus [7] = assay: Antiviral activity against Vaccinia virus during single experiment set up; type: functional, organism-based; settings: Orthopoxvirus vaccinia

| Structure (SMILES) | EC50 (Vaccinia virus [1]) | EC50 (La Crosse virus [2]) | Activity (Vaccinia virus [4]) | Activity (La Crosse virus [5]) | further results |
| --- | --- | --- | --- | --- | --- |
| CN(C)c1ccc(NC(=S)NC(=O)c2ccc(C(C)(C)C)cc2)c(Cl)c1.Cl | 3.26 µM | 1.55 µM | – | – | solubility [3]: BLD |
| COc1cc(NC(=S)NC(=O)c2ccc(C(C)(C)C)cc2)ccc1N | 2.09 µM | 1.69 µM | inactive | inactive | – |
| CC(C)(C)c1ccc(C(=O)NC(=S)Nc2ccc(CN3CCCCC3)cc2)cc1 | > 25 µM | > 25 µM | inactive | inactive | Activity (Vero): Toxic |
| CC(C)(C)c1ccc(C(=O)NC(=S)Nc2ccc(NC(=O)c3ccccc3)cc2)cc1 | 0.17 µM | 0.15 µM | inactive | inactive | – |
| CC(C)(C)c1ccc(C(=O)NC(=S)Nc2ccc(N)cc2)cc1 | 4.41 µM | 2.27 µM | inactive | – | – |
| CC(C)(C)c1ccc(C(=O)NC(=S)Nc2ccccc2Cl)cc1 | 0.35 µM | 0.28 µM | – | – | Activity (La Crosse virus [6]): Active; Activity (Rift Valley fever virus): Active |
| COc1cc(NC(=S)NC(=O)c2ccc(C(C)(C)C)cc2)ccc1NC(=O)c1cccc(C(=O)O)c1 | > 25 µM | – | inactive | inactive | – |
| CNc1ccc(C(=O)Nc2ccc(NC(=S)NC(=O)c3ccc(C(C)(C)C)cc3)cc2OC)cc1.Cl | 0.81 µM | > 25 µM | inactive | – | Activity (Vero): Toxic |
| Cc1ccc(Cl)c(NC(=S)NC(=O)c2ccc(C(C)(C)C)cc2)c1 | 0.66 µM | 1.67 µM | – | inactive | – |
| CC(C)(C)c1ccc(C(=O)NC(=S)Nc2ccc(N)c(N)c2)cc1 | > 25 µM | > 25 µM | – | – | EC50 (Vaccinia virus [7]): 7.78 µM |
| CC(C)(C)c1ccc(C(=O)NC(=S)Nc2ccc(N3CCOCC3)cc2)cc1 | > 25 µM | > 25 µM | inactive | inactive | Activity (Vero): Toxic |
| CC(=O)N1CCN(c2ccc(NC(=S)NC(=O)c3ccc(C(C)(C)C)cc3)cc2)CC1 | > 25 µM | > 25 µM | inactive | inactive | Activity (Vero): Toxic |
| CC(C)(C)c1ccc(C(=O)NC(=S)Nc2cc(Cl)ccc2Cl)cc1 | 2.42 µM | 2.45 µM | inactive | inactive | – |
| CC(C)(C)c1ccc(C(=O)NC(=S)Nc2cccc(N)c2)cc1 | 2.72 µM | 2.19 µM | inactive | – | – |
| Cc1c(Cl)cccc1NC(=S)NC(=O)c1ccc(C(C)(C)C)cc1 | 6.47 µM | 0.919 µM | inactive | inactive | – |
| CC(C)(C)c1ccc(C(=O)NC(=S)Nc2cc(C(C)(C)C)ccc2O)cc1 | 0.98 µM | 3.42 µM | – | – | Activity (Vero): Toxic |
| Cc1cc(C)cc(NC(=S)NC(=O)c2ccc(C(C)(C)C)cc2)c1 | 3.48 µM | 4.43 µM | – | inactive | – |
| COC(=O)c1cnc(NC(=S)NC(=O)c2ccc(C(C)(C)C)cc2)s1 | > 25 µM | > 25 µM | – | – | – |
| CC(C)(C)c1ccc(C(=O)NC(=S)Nc2ccccc2)cc1 | 5.57 µM | 5.01 µM | – | inactive | – |
| COc1ccc(-c2csc(NC(=S)NC(=O)c3ccc(C(C)(C)C)cc3)n2)cc1OC | > 25 µM | > 25 µM | – | – | – |
| Cc1cccc(Cl)c1NC(=S)NC(=O)c1ccc(C(C)(C)C)cc1 | 2.49 µM | 0.94 µM | – | – | – |
| CC(C)(C)c1ccc(C(=O)NC(=S)Nc2cccc(C(F)(F)F)c2Cl)cc1 | 1.83 µM | 0.85 µM | – | – | – |

| Structure (SMILES) | EC50 (Vaccinia virus [1]) | EC50 (La Crosse virus [2]) | Activity (Vaccinia virus [4]) | Activity (La Crosse virus [5]) | further results |
| --- | --- | --- | --- | --- | --- |
| CNc1cccc(C(=O)Nc2ccc(NC(=S)NC(=O)c3ccc(C(C)(C)C)cc3)cc2OC)c1.Cl | 1.63 µM | > 25 µM | – | – | Activity (Vero): Toxic |
| COc1ccc(NC(=S)NC(=O)c2ccc(C(C)(C)C)cc2)cc1 | 2.39 µM | > 25 µM | – | – | – |
| CC(C)(C)c1ccc(C(=O)NC(=S)Nc2cccc(NC(=O)c3ccccc3Cl)c2)cc1 | > 25 µM | > 25 µM | – | – | – |
| COc1cc(NC(=S)NC(=O)c2ccc(C(C)(C)C)cc2)ccc1NC(=O)c1c[nH]cn1 | > 25 µM | > 25 µM | – | – | – |
| CC(C)(C)c1ccc(C(=O)NC(=S)Nc2ccc(Nc3cccnc3)cc2)cc1 | 24.5 µM | > 25 µM | – | – | – |
| CC(C)(C)c1ccc(C(=O)NC(=S)Nc2ccc(Nc3ccncc3)cc2)cc1 | > 25 µM | 7.7 µM | – | – | – |
| COc1cc(NC(=S)NC(=O)c2ccc(C(C)(C)C)cc2)ccc1NC(=O)c1ccc(C(=O)O)cc1 | > 25 µM | > 25 µM | inactive | inactive | – |
| Cc1ccc(O)c(NC(=S)NC(=O)c2ccc(C(C)(C)C)cc2)c1 | > 25 µM | > 25 µM | – | – | Activity (Vero): Toxic |
| CC(C)(C)c1ccc(C(=O)NC(=S)Nc2ccc(CN3CCOCC3)cc2)cc1 | > 25 µM | > 25 µM | inactive | inactive | Activity (Vero): Toxic |
| COc1cc(N/C(=N/C(=O)c2ccc(C(C)(C)C)cc2)SCCN(C)C)ccc1NC(=O)c1ccccc1Cl | > 25 µM | > 25 µM | – | – | – |
| COc1cc(NC(=S)NC(=O)c2ccc(C(C)(C)C)cc2)ccc1NCc1ccccc1Cl | 0.34 µM | 0.2 µM | – | – | – |
| CC(C)(C)c1ccc(C(=O)NC(=S)Nc2ccccc2C(=O)O)cc1 | > 25 µM | > 25 µM | – | – | EC50 (Vaccinia virus [7]): 2.29 µM |
| COc1cc(NC(=S)NC(=O)c2ccc(C(C)(C)C)cc2)ccc1NC(=O)c1cccc(N)c1 | > 25 µM | > 25 µM | – | – | – |
| CC(C)(C)c1ccc(C(=O)NC(=S)Nc2cc(C(F)(F)F)ccc2Cl)cc1 | 1 µM | 0.6 µM | – | – | – |
| COc1cc(NC(=S)NC(=O)c2ccc(C(C)(C)C)cc2)ccc1NC(=O)CCC(=O)O | > 25 µM | > 25 µM | – | – | – |
| CC(C)(C)c1ccc(C(=O)NC(=S)NC2CCCCC2)cc1 | 4.92 µM | 3.71 µM | – | – | – |
| CC(C)(C)c1ccc(C(=O)NC(=S)Nc2cccc(CN)c2)cc1 | > 25 µM | > 25 µM | – | – | – |
| CNc1ccc(NC(=S)NC(=O)c2ccc(C(C)(C)C)cc2)cc1 | 1.16 µM | 1.45 µM | – | – | – |
| CC(C)(C)c1ccc(C(=O)NC(=S)Nc2ccc(N3CCCCC3)cc2)cc1 | > 25 µM | > 25 µM | inactive | inactive | Activity (Vero): Toxic |
| COc1cc(NC(=S)NC(=O)c2ccc(C(C)(C)C)cc2)ccc1NC(N)=O | > 25 µM | 4.86 µM | – | – | – |
| COc1cc(NC(=S)NC(=O)c2ccc(C(C)(C)C)cc2)ccc1NC(=O)c1ncc[nH]1 | > 25 µM | > 25 µM | – | – | – |
